Screening results as filed in PubChem BioAssay.
This is a sample that favours compounds with a hit; in the whole collection about 3.3% have one here.
SENP6 block: SENP6 protease inhibitors, primary screen, biochemical, luminescence, uHTS; AID 2599, 2010; inhibition, % at 10 µM; 330,000 compounds, 1.8% hits; Recombinant SENP6 catalytic domain, aminoluciferin luminescence;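 active = inhibition above about 50% at the single tested dose, limit read from the data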;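 note: plate controls were DMSO wells with enzyme for no effect and DMSO wells lacking enzyme for full effect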
SENP1 FRET inh: human SENP1 catalytic domain inhibitors, primary screen, biochemical, FRET, uHTS; Sentrin-specific protease 1 (Homo sapiens), Q9P0U3; inhibition, % at 10 µM; 360,000 compounds, 0.21% hits; recombinant SENP1 catalytic domain, CyPet-SUMO1-YPet FRET cleavage;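 active = inhibition at least 30% at 10 µM, raw YFP signal under a set limit, fluorescence ratio 0.5 to 1.5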;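 note: 0% = enzyme with DMSO and 100% = no enzyme wells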
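Assay system – human recombinant His6-tagged SENP1 catalytic domain enzyme · Input – SENP1 enzyme, 20 pM final · Buffer or medium – Tris pH 8 buffer plus EDTA, NaCl, BME, BSA, NP40, catalase · Schedule – 50 min reaction at room temperature · Technique – FRET read of cyan and yellow fluorescence · Control set – no-enzyme wells low, DMSO-plus-enzyme wells high control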
CendR NRP1 mod: modulators of CendR peptide binding to NRP-1, primary screen, biochemical, fluorescence polarization, uHTS. Neuropilin-1 (Homo sapiens), O14786. FAM-RPARPAR peptide binding to NRP-1. inhibition, % at 25 µM. 360,000 compounds, 0.85% hits. AID 602438, 2012;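 active = inhibition or corrected inhibition above about 18%, plus a signal ratio from 0.5 to 1.5, limit read from the data, passing the limit was not always enough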
SENP8 block-1: human SENP8 protease inhibitors, primary screen, biochemical, fluorescence, Nedd8 protein substrate, uHTS | Sentrin-specific protease 8 (Homo sapiens), Q96LD8 | recombinant SENP8 | inhibition, % at 20 µM | 360,000 compounds, 0.64% hits | AID 602440, 2012; in the data active = inhibition mostly above about 40%, no sharp cut-off; inactive = mostly below about 27%
Target sequence (Q96LD8 whole entry, looked up): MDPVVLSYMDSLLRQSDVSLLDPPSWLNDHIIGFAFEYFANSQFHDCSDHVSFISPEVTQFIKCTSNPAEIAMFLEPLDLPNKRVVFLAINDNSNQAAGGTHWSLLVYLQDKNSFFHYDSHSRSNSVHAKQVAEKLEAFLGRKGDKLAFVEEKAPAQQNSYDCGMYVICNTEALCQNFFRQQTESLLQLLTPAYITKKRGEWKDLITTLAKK
SENP7 inh: SENP7 protease inhibitors, primary screen, biochemical, luminescence, uHTS | Sentrin-specific protease 7 (Homo sapiens), Q9BQF6 | recombinant SENP7, Z-RLRGG-aminoluciferin luminescence, 40 min | inhibition, % at 5 µM | 330,000 compounds, 1.5% hits | AID 434973, 2010;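 active = inhibition above about 50% at the single test dose, limit read from the data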;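 note: plate controls were DMSO with enzyme for no effect and no enzyme buffer wells for full effect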
Target sequence (Q9BQF6 706-1050 limits assumed): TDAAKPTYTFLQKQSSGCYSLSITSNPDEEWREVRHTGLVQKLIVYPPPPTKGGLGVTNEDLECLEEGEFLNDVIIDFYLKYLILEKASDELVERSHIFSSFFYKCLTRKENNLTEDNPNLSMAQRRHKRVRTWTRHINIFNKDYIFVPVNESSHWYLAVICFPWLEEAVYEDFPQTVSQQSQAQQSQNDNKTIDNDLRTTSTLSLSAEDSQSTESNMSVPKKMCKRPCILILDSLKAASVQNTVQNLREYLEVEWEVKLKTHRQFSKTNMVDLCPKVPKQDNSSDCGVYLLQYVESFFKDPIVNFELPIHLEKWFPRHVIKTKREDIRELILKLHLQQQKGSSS
SENP8 block-2: SENP8 protease inhibitors, primary screen, biochemical, luminescence; inhibition, % at 10 µM; purified SENP8, Z-RLRGG-aminoluciferin cleavage; 330,000 compounds, 1.2% hits; Sentrin-specific protease 8 (Homo sapiens), Q96LD8; in the data active = inhibition above about 50%
An asterisk follows results filed as active.

Cc1cc(NC(=O)COC(=O)[C@H](Cc2ccccc2)NC(=O)c2ccco2)no1 was read as SENP1 FRET inh 1, CendR NRP1 mod 12 and SENP8 block-1 14.
`CCC(COC)NCc1cn(-c2ccc(F)cc2F)nc1-c1ccccc1C` (stereo unspecified) gave SENP6 block 1, SENP1 FRET inh -1, CendR NRP1 mod 26*, SENP8 block-1 20, SENP7 inh 11 and SENP8 block-2 -4.
For CCOC(=O)N1CCN(C(=O)Nc2ccc3nccnc3c2)CC1 the results were SENP6 block 0, SENP1 FRET inh 4, CendR NRP1 mod -5, SENP8 block-1 -250, SENP7 inh -1 and SENP8 block-2 7.
For Cc1ccc(N(CC(=O)NCc2ccc(F)cc2)C(=O)c2csnn2)c(C)c1 the results were SENP6 block -14, SENP1 FRET inh 6, CendR NRP1 mod 2, SENP8 block-1 14, SENP7 inh -6 and SENP8 block-2 1.
Screening CCNS(=O)(=O)c1ccc(CCC(=O)O)cc1 returned SENP6 block -5, SENP1 FRET inh 1, CendR NRP1 mod 26*, SENP8 block-1 11, SENP7 inh 10 and SENP8 block-2 4.
Cc1cc(C)nc(SCc2csc(-c3ccccc3)n2)n1 was read as SENP6 block 60*, SENP1 FRET inh 0, CendR NRP1 mod -13, SENP8 block-1 11, SENP7 inh 38 and SENP8 block-2 30.
For COc1ccc(C2(C(=O)NC3CCCCC3)CCOCC2)cc1OC the results were SENP6 block -1, SENP1 FRET inh -1, CendR NRP1 mod 24*, SENP8 block-1 7, SENP7 inh 0 and SENP8 block-2 -3.
Screening O=C(NCc1cccc(F)c1)Nc1nnc([C@H]2C[C@H](O)[C@@H](CO)O2)s1 returned SENP1 FRET inh 2, CendR NRP1 mod -4 and SENP8 block-1 -8.
Screening Cc1nn(-c2ccccc2)c(Cl)c1/C=N/NC(=O)c1ccn[nH]1 returned SENP6 block 17, SENP1 FRET inh 0, CendR NRP1 mod 8, SENP8 block-1 7, SENP7 inh 38 and SENP8 block-2 23.
Screening Cc1ccc(C(C)C)c(OCc2nn(CC(=O)c3ccc(OC(F)F)cc3)c3[n+]2CCCCC3)c1 returned SENP6 block -36, SENP1 FRET inh 67*, CendR NRP1 mod 1, SENP8 block-1 11, SENP7 inh 4 and SENP8 block-2 -13.
Cc1ccc(S(=O)(=O)N2CCOCC2)cc1NC(=O)Nc1ccc([N+](=O)[O-])cc1 was read as SENP6 block -2, SENP1 FRET inh 0, CendR NRP1 mod 22, SENP8 block-1 18, SENP7 inh 9 and SENP8 block-2 -2.
CCOC(=O)[C@]12CCCC=C1N(Cc1ccc(Cl)cc1Cl)C(=O)[C@H](CC(=O)NCc1ccc(OC)c(OC)c1)C2 was read as SENP1 FRET inh -3, CendR NRP1 mod 11 and SENP8 block-1 25.
`COc1ccc(Nc2ccccc2N)cc1` gave SENP6 block 33, SENP1 FRET inh 34*, CendR NRP1 mod -91, SENP8 block-1 -20, SENP7 inh -7 and SENP8 block-2 -7.
Screening O=C(c1ccc(-c2ccccc2)cc1)N1CCN(c2ccc3c(c2)C2CC3CCN2C(=O)OCc2ccccc2)CC1 (stereo unspecified) returned SENP1 FRET inh -1, CendR NRP1 mod 32* and SENP8 block-1 6.
Cc1n[nH]c(=O)nc1NCc1ccco1 was read as SENP6 block -3, SENP1 FRET inh 2, CendR NRP1 mod 25*, SENP8 block-1 12, SENP7 inh 4 and SENP8 block-2 -2.
`COCCN(Cc1ccc(C)cc1)C(=O)[C@H]1O[C@@H](n2ccc(N)nc2=O)[C@H](O)[C@@H]1O` gave SENP1 FRET inh 0, CendR NRP1 mod 7 and SENP8 block-1 15.
For CCn1cc(-c2ccnc3cc(C(=O)O)nn23)c(C)n1 the results were SENP6 block -18, SENP1 FRET inh -2, CendR NRP1 mod 32*, SENP8 block-1 -451, SENP7 inh -1 and SENP8 block-2 95*.
For O=C(O/N=C/c1ccc2c(c1)OCO2)c1ccccc1Cl the results were SENP6 block 86*, SENP7 inh 80* and SENP8 block-2 84*.
Cn1c(=O)c2c(ncn2CC(=O)OCC(=O)Nc2cccc(C#N)c2)n(C)c1=O was read as SENP1 FRET inh 2, CendR NRP1 mod 8 and SENP8 block-1 15.
Cc1c(NC(=O)c2c(O)c3ccccc3n(C)c2=O)c(=O)n(-c2ccccc2)n1C was read as SENP6 block -13, SENP1 FRET inh 2, CendR NRP1 mod 32*, SENP8 block-1 0, SENP7 inh 1 and SENP8 block-2 4.
Screening CCCCNC(=O)C1(C)CCCCN1Cc1ccc(OCc2ccccc2)cc1 (stereo unspecified) returned SENP1 FRET inh 2, CendR NRP1 mod 1 and SENP8 block-1 -11.
O=C(Nc1nc(-c2cccs2)cs1)c1ccc([N+](=O)[O-])o1 was read as SENP6 block 21, SENP1 FRET inh -3, CendR NRP1 mod 2, SENP8 block-1 3, SENP7 inh 1 and SENP8 block-2 -18.
Screening CN(C)CCCN1C(=O)c2cccc3c(Br)ccc(c23)C1=O returned SENP6 block 8, SENP1 FRET inh -26, CendR NRP1 mod 25*, SENP8 block-1 -103, SENP7 inh 2 and SENP8 block-2 6.
For Cc1ccccc1NC(=S)NC(=O)COc1ccccc1C the results were SENP6 block -4, SENP1 FRET inh 1, CendR NRP1 mod 22*, SENP8 block-1 2, SENP7 inh -2 and SENP8 block-2 4.
`Cn1cc(S(=O)(=O)N2CCOCC2)cc1C(=O)O` gave SENP6 block 0, SENP1 FRET inh 2, CendR NRP1 mod 31*, SENP8 block-1 9, SENP7 inh 4 and SENP8 block-2 5.
`CC1CN(C(=O)c2ccc(CNS(=O)(=O)c3cccc(Cl)c3)cc2)CC(C)O1` (stereo unspecified) gave SENP6 block -16, SENP1 FRET inh 1, CendR NRP1 mod 28*, SENP8 block-1 8, SENP7 inh -1 and SENP8 block-2 -3.
